Laboratory results as given in ChEMBL document CHEMBL1145139, “Synthesis and pharmacological evaluation of 1-oxo-2-(3-piperidyl)-1,2,3,4- tetrahydroisoquinolines and related analogues as a new class of specific bradycardic agents possessing I(f) channel inhibitory activity” (2003).

Key:
Assay type in all cases: functional
Cavia porcellus = species: Cavia porcellus; test: In vitro bradycardiac activity on isolated right atrium of guinea pig.; conditions: Cardiac atrium
Procedure, shortened: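 Male Hartley guinea pigs (250–400 g); spontaneously beating right atria in Tyrode's solution at 37 °C, 95% O2/5% CO2, 1 g tension, 90 min equilibration. Compound added cumulatively at 45 min intervals; beat rate counted from isometric contraction. Value = concentration giving 30% reduction from initial spontaneous rate; mean ± SEM, three to six experiments.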

Rattus norvegicus [1] = test: In vivo effect on mean blood pressure of anesthetized rats following 3 mg/kg i.v.; conditions: route intravenous
Procedure, shortened: (§1)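 Male Wister rats (270–350 g), anesthetized (pentobarbital ip per methods; urethane per text). Compound at 3 mg/kg (salt form) in aqueous solution or saline, iv via jugular vein catheter. HR taken from the blood-pressure pulse wave; MBP = DBP + (SBP−DBP)/3. Maximal percent change from initial value; mean ± SEM, three to four experiments.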

Rattus norvegicus [2] = test: In vivo effect on heart rate of anesthetized rats following 3 mg/kg i.v.; conditions: route intravenous; procedure, shortened: as §1

| SMILES | EC30 (Cavia porcellus) [µM] | Change (Rattus norvegicus [1]) [%] | Change (Rattus norvegicus [2]) [%] |
| --- | --- | --- | --- |
| CCOc1ccc(OCCCN2CCCC(N3CCc4cc(OC)c(OC)cc4C3=O)C2)cc1.Cl (stereo not given) | 0.097 | -7.8 | -49 |
| COc1cc2c(cc1OC)C(=O)N(C1CCCN(CCCOc3ccccc3)C1)CC2.Cl (stereo not given) | 0.39 | 3.2 | -32 |
| COc1cc2c(cc1OC)C(=O)N(C1CCCN(CCCOc3ccc(C#N)cc3)C1)CC2.Cl (stereo not given) | 0.24 | -6.8 | -23 |
| COc1cc2c(cc1OC)C(=O)N([C@H]1CCCN(CCCOc3ccc4c(c3)OCO4)C1)CC2.Cl | 0.068 | -23 | -53 |
| COc1cc2c(cc1OC)C(=O)N(C1CCCN(CCCOc3ccc(C)cc3)C1)CC2.Cl (stereo not given) | 0.14 | -12 | -37 |
| COc1cc2c(cc1OC)C(=O)N(C1CCCN(CCCOc3ccc(C(F)(F)F)cc3)C1)CC2 (stereo not given) | 0.79 | – | – |
| COc1cc2ccn(C3CCCN(CCCOc4ccc5c(c4)OCO5)C3)c(=O)c2cc1OC.Cl (stereo not given) | 0.2 | 11 | -26 |
| COc1cc2c(cc1OC)C(=O)N(C1CCCN(CCCOc3ccc4c(c3)OCO4)C1)CC2.Cl (stereo not given) | 0.067 | -14 | -48 |
| COC(=O)c1ccc(OCCCN2CCCC(N3CCc4cc(OC)c(OC)cc4C3=O)C2)cc1.Cl (stereo not given) | 0.11 | -2.3 | -30 |
| COc1cccc(OCCCN2CCCC(N3CCc4cc(OC)c(OC)cc4C3=O)C2)c1.Cl (stereo not given) | 0.14 | -11 | -47 |
| COc1cc2c(cc1OC)C(=O)N(C1CCCN(CCCOc3ccc(O)cc3)C1)CC2 (stereo not given) | 0.89 | – | – |
| COc1cc2c(cc1OC)C(=O)N(C1CCCN(CCCOc3ccc(OCc4ccccc4)cc3)C1)CC2 (stereo not given) | 1.3 | – | – |
| COc1cc2c(cc1OC)C(=O)N(C1CCCN(CCCOc3ccc(Br)cc3)C1)CC2 (stereo not given) | 0.47 | – | – |
| COc1cc2c(cc1OC)C(=O)N(C1CCCN(CCCOc3ccc(C(N)=O)cc3)C1)CC2 (stereo not given) | 5.7 | – | – |
| COc1cc2[nH]c(=O)n(C3CCCN(CCCOc4ccc5c(c4)OCO5)C3)c(=O)c2cc1OC (stereo not given) | 0.92 | – | – |
| COc1cc2c(cc1OC)CN(C1CCCN(CCCOc3ccc4c(c3)OCO4)C1)CC2.Cl (stereo not given) | 0.25 | -7.1 | -47 |
| COc1cc2ncn(C3CCCN(CCCOc4ccc5c(c4)OCO5)C3)c(=O)c2cc1OC.Cl (stereo not given) | 0.26 | -20 | -34 |
| COc1ccc(OCCCN2CCCC(N3CCc4cc(OC)c(OC)cc4C3=O)C2)cc1.Cl (stereo not given) | 0.099 | -16 | -49 |

| SMILES | EC30 (Cavia porcellus) [µM] | Change (Rattus norvegicus [1]) [%] | Change (Rattus norvegicus [2]) [%] |
| --- | --- | --- | --- |
| COc1cc2c(cc1OC)C(=O)N(C1CCCN(CCCOc3ccc(Cl)cc3)C1)CC2.Cl (stereo not given) | 0.35 | -12 | -32 |
| COc1cc2c(cc1OC)C(=O)N(C1CCCN(CCCOc3ccc4c(c3)OCCO4)C1)CC2.Cl (stereo not given) | 0.13 | -12 | -44 |
| COc1ccc(OCCCN2CCCC(N3CCc4cc(OC)c(OC)cc4C3=O)C2)cc1OC.Cl (stereo not given) | 0.11 | -18 | -56 |
| COc1cc2c(cc1OC)C(=O)N(C1CCCN(CCCOc3ccc(N)cc3)C1)CC2 (stereo not given) | 1.6 | – | – |
| COc1cc2c(cc1OC)C(=O)N(C1CCCN(CCCOc3ccc(F)cc3)C1)CC2.Cl (stereo not given) | 0.24 | -17 | -39 |
| COc1cc2c(cc1OC)C(=O)N([C@@H]1CCCN(CCCOc3ccc4c(c3)OCO4)C1)CC2.Cl | 0.079 | -13 | -55 |
| COc1cc2c(cc1OC)C(=O)N(C1CCCN(CCCOc3ccc(NC(C)=O)cc3)C1)CC2 (stereo not given) | 0.76 | – | – |
| COc1cc2c(cc1OC)C(=O)N(C1CCCN(CCCOc3ccc([N+](=O)[O-])cc3)C1)CC2.Cl (stereo not given) | 0.27 | 41 | -5.6 |
| COc1cc2c(cc1OC)C(=O)N(C1CCCN(CCCOc3ccc4[nH]ccc4c3)C1)CC2 (stereo not given) | 0.36 | – | – |
| COc1ccc(CCN(C)CCCN2CCc3cc(OC)c(OC)cc3CC2=O)cc1OC.Cl [ZATEBRADINE HYDROCHLORIDE] | 0.26 | 5.4 | -47 |
| CCCOc1ccc(OCCCN2CCCC(N3CCc4cc(OC)c(OC)cc4C3=O)C2)cc1 (stereo not given) | 0.27 | – | – |
| COc1cc2c(cc1OC)C(=O)N(C1CCCN(CCCOc3ccc(OC(C)C)cc3)C1)CC2 (stereo not given) | 0.33 | – | – |
| COc1cc2c(cc1OC)C(=O)N(C1CCCN(CCCOc3ccc4c(c3)CCC4)C1)CC2 (stereo not given) | 0.89 | – | – |
| COc1ccc(C(=O)N(C)C2CCCN(CCCOc3ccc4c(c3)OCO4)C2)cc1OC (stereo not given) | 3.5 | – | – |
| COc1ccc(C(=O)NC2CCCN(CCCOc3ccc4c(c3)OCO4)C2)cc1OC.Cl (stereo not given) | 0.42 | -11 | -29 |
| COc1cc2c(cc1OC)C(=O)N(C1CCCN(CCCOc3ccccc3OC)C1)CC2 (stereo not given) | 0.39 | – | – |
| COc1cc2c(cc1OC)C(=O)N(C1CCCN(CCCOc3cc(OC)c(OC)c(OC)c3)C1)CC2 (stereo not given) | 1.6 | – | – |
